In ChEMBL document CHEMBL1158154, “Design and synthesis of novel 2-pyridone peptidomimetic falcipain 2/3 inhibitors” (Bioorg Med Chem Lett, 2008):

What was measured:
[1] = target: T1, Cysteine protease falcipain-3 (Plasmodium falciparum, UniProt Q9NBA7); experiment: Inhibition of Plasmodium falciparum recombinant falcipain-3
T1 sequence (Q9NBA7 whole entry): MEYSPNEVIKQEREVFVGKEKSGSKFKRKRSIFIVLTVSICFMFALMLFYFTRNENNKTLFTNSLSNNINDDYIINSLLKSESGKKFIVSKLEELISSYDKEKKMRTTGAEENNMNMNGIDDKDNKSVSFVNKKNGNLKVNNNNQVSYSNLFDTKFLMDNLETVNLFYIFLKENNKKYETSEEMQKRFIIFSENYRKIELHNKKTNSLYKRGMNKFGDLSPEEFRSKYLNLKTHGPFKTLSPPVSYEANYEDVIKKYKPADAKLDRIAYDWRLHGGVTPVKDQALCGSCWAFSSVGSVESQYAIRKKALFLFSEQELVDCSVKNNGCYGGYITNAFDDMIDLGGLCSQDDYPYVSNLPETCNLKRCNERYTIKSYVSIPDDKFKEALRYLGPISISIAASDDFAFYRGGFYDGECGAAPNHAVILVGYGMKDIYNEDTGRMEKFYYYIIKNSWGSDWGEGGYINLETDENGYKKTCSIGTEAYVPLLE

Plasmodium falciparum [2] = experiment: Antimalarial activity against Plasmodium falciparum Itg2 in human erythrocytes by [3H]hypoxanthine uptake; assay type: functional, organism-based
Falcipain 2 = target: T2, Falcipain 2 (Plasmodium falciparum, UniProt Q9N6S8); experiment: Inhibition of Plasmodium falciparum recombinant falcipain-2
T2 sequence (Q9N6S8 whole entry): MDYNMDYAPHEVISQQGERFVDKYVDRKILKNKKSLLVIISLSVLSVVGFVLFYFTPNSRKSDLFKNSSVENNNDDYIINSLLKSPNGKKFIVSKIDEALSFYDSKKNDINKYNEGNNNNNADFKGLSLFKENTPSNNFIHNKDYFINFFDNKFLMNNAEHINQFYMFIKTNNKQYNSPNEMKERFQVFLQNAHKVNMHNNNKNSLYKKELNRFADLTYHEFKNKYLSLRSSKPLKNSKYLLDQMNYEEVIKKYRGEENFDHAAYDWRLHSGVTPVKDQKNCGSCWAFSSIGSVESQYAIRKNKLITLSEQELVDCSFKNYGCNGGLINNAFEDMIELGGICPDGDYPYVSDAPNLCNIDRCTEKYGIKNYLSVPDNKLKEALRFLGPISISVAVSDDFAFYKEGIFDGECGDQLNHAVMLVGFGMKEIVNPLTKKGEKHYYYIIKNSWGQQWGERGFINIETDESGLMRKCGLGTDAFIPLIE

Plasmodium falciparum [3] = experiment: Antimalarial activity against chloroquine-sensitive Plasmodium falciparum 3D7 in human erythrocytes by [3H]hypoxanthine uptake; assay type: functional, organism-based
Outline: (§1)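 P. falciparum kept in continuous culture in human erythrocytes; compounds tested in triplicate on parasite-infected red cells. Growth read as parasite [3H]-hypoxanthine incorporation, and IC50 derived from it. TM6 is a chloroquine-resistant strain and 3D7 a chloroquine-sensitive strain.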

Plasmodium falciparum [4] = experiment: Antimalarial activity against chloroquine-resistant Plasmodium falciparum TM6 in human erythrocytes by [3H]hypoxanthine uptake; assay type: functional, organism-based; outline: as §1

Row | SMILES | IC50 [1] [µM] | IC50 (Plasmodium falciparum [2]) [µM] | IC50 (Falcipain 2) [µM] | IC50 (Plasmodium falciparum [3]) [µM] | IC50 (Plasmodium falciparum [4]) [µM]
1 | CC(C)C[C@H](NC(=O)N1CCOCC1)C(=O)N[C@H](/C=C/S(=O)(=O)c1ccccc1)CCc1ccccc1 | 0.021 | 0.003 | – | – | –
2 | COC(=O)/C=C/[C@H](CCc1ccccc1)n1cccc(NC(=O)OCc2ccccc2)c1=O | > 25 | – | 19 | 27.9 | 35.3
3 | O=C(Nc1cccn([C@H](/C=C/S(=O)(=O)c2ccccc2)Cc2ccccc2)c1=O)OCc1ccccc1 | – | – | – | 35.7 | 36
4 | O=C[C@H](Cc1ccccc1)n1cccc(NC(=O)OCc2ccccc2)c1=O | – | – | – | 37.3 | 36
5 | O=C[C@H](CCc1ccccc1)n1cccc(NC(=O)OCc2ccccc2)c1=O | > 25 | – | 10.9 | 31 | 22.7
6 | O=C(Nc1cccn([C@H](/C=C/S(=O)(=O)c2ccccc2)CCc2ccccc2)c1=O)OCc1ccccc1 | – | – | – | 5.7 | 9
